Bioassay records deposited in PubChem BioAssay by Johns Hopkins Ion Channel Center.
MrgX1 allo act: human MrgX1 positive allosteric modulation, primary screen; AID 588675; B-score at 10 µM; hit rate 0.63% among 310,000; MrgX1-HEK293, Fluo-4 calcium flux, FDSS; hits give high values; Q96LB2;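 active means plate-corrected calcium response at least 3 library SD above typical, normal starting fluorescence, not activating the receptor alone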;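 further: compound read alongside a low EC10 to EC30 dose of BAM8-22 agonist; peak minus trough fluorescence over baseline measured at the second addition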
Target sequence (Q96LB2 whole entry, looked up): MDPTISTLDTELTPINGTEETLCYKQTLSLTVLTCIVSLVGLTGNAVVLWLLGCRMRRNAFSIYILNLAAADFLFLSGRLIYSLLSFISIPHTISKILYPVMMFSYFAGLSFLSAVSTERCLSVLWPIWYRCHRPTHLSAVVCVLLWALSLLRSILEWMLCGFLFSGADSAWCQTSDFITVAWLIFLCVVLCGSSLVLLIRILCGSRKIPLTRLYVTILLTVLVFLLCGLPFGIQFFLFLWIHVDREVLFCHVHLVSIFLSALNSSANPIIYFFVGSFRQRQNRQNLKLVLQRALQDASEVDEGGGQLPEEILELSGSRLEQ
MrgX1 antagonist: antagonists of human MrgX1 receptor | Q96LB2 | MRGX1-HEK293 calcium flux, Fluo-4, BAM8-22 antagonism; hits give low values | B-score at 10 µM | hit rate 1.3% among 310,000 | AID 588676;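 active means calcium-response B-score plate-corrected more than 3 library SD below zero, starting fluorescence within 5 deviations, no agonist response on first addition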;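 further: peak minus trough fluorescence over baseline after final BAM8-22 challenge near maximal dose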
RGS4 pot: RGS4 potentiation or activation. HEK293 M3R/inducible RGS4, carbachol calcium flux Fluo4; hits give low values. B-score at 10 µM. hit rate 0.92% among 310,000. AID 463111;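 active means B-score of the integrated calcium signal more than 4 SD below the library mean, with starting fluorescence not abnormally high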;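 further: negative B-score means reduced calcium response which marks RGS4 activation or potentiation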
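Reagent: ECmax carbachol challenge; Test system: M3R-expressing HEK293 line, RGS4 induced by doxycycline; Schedule: overnight RGS4 induction, 30 min dye load 37 °C, 20 min compound RT; Detection: calcium dye Fluo4 fluorescence; Read-out: Agonist-evoked peak-minus-minimum fluorescence over baseline, integrated ratio, B score.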
MrgX1 ag: human MrgX1 receptor agonism, primary screen; B-score at 10 µM; Q96LB2; MrgX1-HEK293 cells, Fluo-4 calcium fluorescence, agonist mode; hits give high values; AID 588627; hit rate 0.44% among 310,000;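 active means calcium response B-score plate-corrected fluorescence ratio at least 3 library SD, with starting fluorescence B-score inside 5 SD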
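System: HEK293 cells stably expressing human MrgX1 receptor; Dosing: test compound in the initial addition of three; Schedule: overnight plating, then 30 min 37 °C plus 30 min room-temperature dye loading; Detection: kinetic calcium dye fluorescence, Fluo-4 NW; Controls: per-plate positive and negative controls for Z′ factor.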
RGS4 inh: inhibitors of human RGS4 | P49798 | HEK293 M3R/RGS4 inducible, Fluo-4 calcium flux; hits give high values; triggered by carbachol at its EC20 | B-score at 10 µM | hit rate 0.45% among 310,000 | AID 463165;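 active means B-score, a plate-corrected calcium signal, over three deviations above library mean, with baseline fluorescence within five deviations of library mean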;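 further: RGS4 expression induced by doxycycline in cells with stable M3 receptor; B-score is computed from the integrated fluorescence ratio over baseline after carbachol; higher B-score means a larger calcium signal and so more RGS4 inhibition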
Target sequence (P49798 whole entry, looked up): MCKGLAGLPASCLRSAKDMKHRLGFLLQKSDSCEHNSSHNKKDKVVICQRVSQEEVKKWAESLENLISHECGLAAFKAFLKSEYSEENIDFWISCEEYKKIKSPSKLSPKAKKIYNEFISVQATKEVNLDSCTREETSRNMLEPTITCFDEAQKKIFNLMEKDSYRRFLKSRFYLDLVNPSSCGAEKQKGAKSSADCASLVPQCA
MrgX1 PAM conf: confirmation of human MrgX1 receptor positive allosteric modulators. hit rate 13% among 1,200. MrgX1-HEK293, Fluo-4 calcium fluorescence, FDSS. activation (ratio percentage), % at 10 µM. shares compounds with MrgX1 allo act;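 active means ratio at least 3 SD above the weak peptide control, stable starting fluorescence, no direct agonism earlier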;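 further: compound followed by low BAM8-22 agonist challenge near EC20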
HEK293 Ca flux: MrgX1 antagonist counter-screen hit in parental HEK293 cells | AID 624111 | hit rate 2% among 4,000 | Fluo-4 calcium fluorescence, FDSS | shares compounds with MrgX1 antagonist | fluorescence ratio F(max-min)/F0 at 10 µM;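 active means duplicate-averaged calcium fluorescence ratio at least three times the standard deviation of buffer wells, a nonspecific response in parental cells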
HEK293 Ca counter: counter-screen for MrgX1 allosteric activators: effect in parental HEK293 cells | shares compounds with MrgX1 antagonist | parental HEK293 calcium flux, Fluo-4 fluorescence ratio; hits give high values | fluorescence ratio F(max-min)/F0 at 10 µM | hit rate 0.4% among 4,000 | AID 624114;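 active means calcium fluorescence ratio, averaged over duplicates, at least 3 SD of the buffer-well ratio, meaning a nonspecific response in receptor-free cells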;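 further: untransfected parental HEK293 lacking MrgX1 used as counterscreen for MrgX1 allosteric activators; fluorescence change taken during the second addition on a kinetic imager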
HEK293 Ca cntr2: activity in parental HEK293 cells lacking MrgX1 receptor; shares compounds with MrgX1 antagonist; Fluo-4 calcium fluorescence (FDSS); hits give high values; fluorescence ratio F(max-min)/F0 at 10 µM; hit rate 8.7% among 4,000; AID 624115;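 active means calcium fluorescence ratio at least three times the spread of buffer wells, meaning a non-specific response in parental cells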
Each line names hits and unclear results; the compound was inactive in the other large screens (follow-up assays come after a bar, where shown). Rows were chosen to be rich in hits. Some 3.5% of all compounds tested hit in one or more screens of this group.

C=C(C)COc1ccc(-c2[nH]ncc2-c2ccc(Br)cc2)c(O)c1	MrgX1 allo act 18.6 | MrgX1 PAM conf 10.2% | HEK293 Ca flux inactive | HEK293 Ca counter inactive | HEK293 Ca cntr2 inactive
CC(=O)N/C(=N/c1nc(C)cc(C)n1)Nc1cccc(C)c1C	none
CC(C)c1nc2cc(C(=O)N(C)Cc3ccc(F)cc3)ccc2o1	none
COc1ccc(C(C)C)cc1S(=O)(=O)N1CCN(c2ccccc2)CC1	MrgX1 allo act 15 | MrgX1 PAM conf inactive | HEK293 Ca flux inactive | HEK293 Ca counter inactive | HEK293 Ca cntr2 inactive
OCC1(CCOc2ccccc2)CCN(Cc2cn[nH]c2-c2ccc(F)cc2)CC1	MrgX1 allo act 10.6 | MrgX1 PAM conf inactive | HEK293 Ca flux inactive | HEK293 Ca counter inactive | HEK293 Ca cntr2 inactive
COc1cccc(OC)c1C(=O)Nc1cccc(-c2nc3ccccc3[nH]2)c1	MrgX1 allo act 7.07 | MrgX1 PAM conf inactive | HEK293 Ca flux inactive | HEK293 Ca counter inactive | HEK293 Ca cntr2 inactive
CN1CCCN(C(=O)CSc2ccccc2)CC1	none
CCCNC(=O)OCC12CC3CC(CC(C3)C1)C2	MrgX1 allo act 9.66 | MrgX1 PAM conf inactive | HEK293 Ca flux inactive | HEK293 Ca counter inactive | HEK293 Ca cntr2 inactive
COc1ccc(S(=O)(=O)n2nc(OC(=O)c3ccccc3Br)cc2N)cc1	MrgX1 allo act 10.3 | MrgX1 PAM conf 32.1% | HEK293 Ca flux inactive | HEK293 Ca counter inactive | HEK293 Ca cntr2 inactive
CCOc1cccc(NC(=O)CSc2nncn2N)c1	MrgX1 allo act 7.38 | MrgX1 PAM conf inactive | HEK293 Ca flux inactive | HEK293 Ca counter inactive | HEK293 Ca cntr2 inactive
CS(=O)(=O)N(CC(=O)NCc1ccccc1)c1ccc(Cl)cc1	none
Fc1ccc(-c2cc(C(F)(F)F)nc(-n3cccn3)n2)cc1	MrgX1 allo act 8.2 | MrgX1 PAM conf 32% | HEK293 Ca flux inactive | HEK293 Ca counter inactive | HEK293 Ca cntr2 inactive
O=C(Nc1ccc2nc3n(c(=O)c2c1)CCCCC3)C(=O)N1CCN(c2ccc(F)cc2)CC1	none
CC1(C)Cc2ccccc2-c2nnc(SCC(=O)N3CCN(c4ccccc4)CC3)n21	MrgX1 allo act 10.5 | MrgX1 PAM conf 9.3% | HEK293 Ca flux inactive | HEK293 Ca counter inactive | HEK293 Ca cntr2 inactive
COc1ccc(NC(=O)CN2CCN(c3ccc(F)cc3)CC2)cc1	none
Cc1cccc2nc3ccccc3nc12	MrgX1 allo act 9.32 | MrgX1 PAM conf inactive | HEK293 Ca flux inactive | HEK293 Ca counter inactive | HEK293 Ca cntr2 inactive
C=CCSc1nc(O)c(C2OC(=O)c3c2ccc(OC)c3OC)c(=O)n1-c1ccccc1 (stereo unspecified)	MrgX1 allo act 30.6 | MrgX1 PAM conf inactive | HEK293 Ca flux inactive | HEK293 Ca counter inactive | HEK293 Ca cntr2 inactive
CCOC(=O)C1=C(C)NC(C)=C(C(=O)OC)C1c1cccc(Cl)c1Cl (stereo unspecified)	none
CCC1CCCCN1CCCNC(=O)Cn1ncn2nc(-c3ccc(OC)cc3)cc2c1=O (stereo unspecified)	none
COc1ccc(NC(=O)C/C(C)=N/NC(=O)COc2ccc(OC)cc2)cc1	none
NS(=O)(=O)c1cc(C(=O)NCCc2ccccn2)ccc1Cl	MrgX1 allo act 21.1 | MrgX1 PAM conf inactive | HEK293 Ca flux inactive | HEK293 Ca counter inactive | HEK293 Ca cntr2 inactive
COc1ccc(S(=O)(=O)n2nc(OC(C)=O)cc2N(C(C)=O)C(C)=O)cc1	MrgX1 allo act 13.2 | MrgX1 PAM conf inactive | HEK293 Ca flux inactive | HEK293 Ca counter inactive | HEK293 Ca cntr2 inactive
CCC(=O)Nc1cc2c3c(c1)CCN3C(=O)CC2	none
Cc1ccc(S(=O)(=O)c2c(C)nn(C(C)(C)C)c2OC(=O)C(C)C)cc1	MrgX1 allo act 12 | MrgX1 PAM conf inactive | HEK293 Ca flux inactive | HEK293 Ca counter inactive | HEK293 Ca cntr2 inactive
O=C(Nc1ccccc1F)Oc1cccc(OC(=O)Nc2ccccc2F)c1	MrgX1 allo act 7.53 | MrgX1 PAM conf inactive | HEK293 Ca flux inactive | HEK293 Ca counter inactive | HEK293 Ca cntr2 inactive
N#CCCn1cc(CNC2CCC(O)CC2)c2ccccc21 (stereo unspecified)	none
CCN1CCN(CC(=O)N2CCCC(C(=O)c3ccc(Oc4ccccc4)cc3)C2)CC1 (stereo unspecified)	none
CCOC(=O)C1CCC(CNCc2ccc(Cl)cc2)CC1 (stereo unspecified)	none
Cc1ccc(S(=O)(=O)CCC(=O)OCC(=O)NCC(=O)Nc2c(C)cc(C)cc2C)cc1	none
N#C/C(=C\c1cccnc1)C(=O)Nc1ccc(O)cc1F	none
COc1cc(C2C(C#N)=C(N)N(c3cccnc3)C3=C2C(=O)CC(C)(C)C3)ccc1O (stereo unspecified)	none
CN1CCc2c(sc(NC(=O)Cc3ccccc3)c2C(N)=O)C1	none
CCC(C)n1c(NC(=O)c2ccccc2)c(C#N)c2nc3ccccc3nc21 (stereo unspecified)	MrgX1 allo act 7.95 | MrgX1 PAM conf inactive | HEK293 Ca flux inactive | HEK293 Ca counter inactive | HEK293 Ca cntr2 inactive
O=C(Nc1ccc(NC(=O)c2cc3ccccc3o2)cc1)c1ccc2c(c1)OCCO2	none
O=C(NCCCN1CCOCC1)c1ccc(CSc2ccc(Cl)cc2)cc1	MrgX1 allo act 9.06 | MrgX1 PAM conf inactive | HEK293 Ca flux inactive | HEK293 Ca counter inactive | HEK293 Ca cntr2 inactive
CN(CC(=O)Nc1ccccc1Cl)C(=O)COC(=O)Cc1ccc(F)cc1	none
c1ccc(-c2cnnn2-c2ccccc2)cc1	none
CN(C)S(=O)(=O)c1cccc(NC(=O)c2c[nH]c3ccccc23)c1	MrgX1 allo act 9.87 | MrgX1 PAM conf inactive | HEK293 Ca flux inactive | HEK293 Ca counter inactive | HEK293 Ca cntr2 inactive
O=C(CSc1nnc(C2COc3ccccc3O2)o1)N1CCOCC1 (stereo unspecified)	none
COc1ccccc1N1CCN(C(=O)c2cc3cc(C)ccc3[nH]2)CC1	MrgX1 allo act 11 | MrgX1 PAM conf inactive | HEK293 Ca flux inactive | HEK293 Ca counter inactive | HEK293 Ca cntr2 inactive
N#CCC(=O)N/N=C/c1cn(Cc2ccccc2C#N)c2ccccc12	none
O=C(NCCc1csc(-c2cccnc2)n1)c1cccc(Cl)c1	MrgX1 allo act 9.61 | MrgX1 PAM conf inactive | HEK293 Ca flux inactive | HEK293 Ca counter inactive | HEK293 Ca cntr2 inactive
c1ccc2cc(OCCOCCOc3ccc4ccccc4c3)ccc2c1	MrgX1 allo act 12.7 | MrgX1 PAM conf inactive | HEK293 Ca flux inactive | HEK293 Ca counter inactive | HEK293 Ca cntr2 inactive
O=c1oc(-c2ccccc2)nc2sc3c(c12)CCCC3	MrgX1 allo act 13.1 | MrgX1 PAM conf inactive | HEK293 Ca flux inactive | HEK293 Ca counter inactive | HEK293 Ca cntr2 inactive
